Screening results as filed in PubChem.
Only some compounds are listed: those with a hit (about 2.6% of all), similar ones and a draw of the others.
V1R ag counter: counter-screen for oxytocin receptor agonists: human V1a receptor agonists; CHO-V1R cells, Fluo-8 calcium fluorescence, agonist mode; 0% DMSO, 100% 3 nM vasopressin; 0.25% of 320,000 active; activation, % at 3 µM;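 active means activation above the mean activation of all tested compounds plus 3 SD, per screening run, cut at about 20% in these data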;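 further: signal is peak over basal fluorescence ratio across a 100 second FLIPR read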
Target sequence (P37288 whole entry, looked up): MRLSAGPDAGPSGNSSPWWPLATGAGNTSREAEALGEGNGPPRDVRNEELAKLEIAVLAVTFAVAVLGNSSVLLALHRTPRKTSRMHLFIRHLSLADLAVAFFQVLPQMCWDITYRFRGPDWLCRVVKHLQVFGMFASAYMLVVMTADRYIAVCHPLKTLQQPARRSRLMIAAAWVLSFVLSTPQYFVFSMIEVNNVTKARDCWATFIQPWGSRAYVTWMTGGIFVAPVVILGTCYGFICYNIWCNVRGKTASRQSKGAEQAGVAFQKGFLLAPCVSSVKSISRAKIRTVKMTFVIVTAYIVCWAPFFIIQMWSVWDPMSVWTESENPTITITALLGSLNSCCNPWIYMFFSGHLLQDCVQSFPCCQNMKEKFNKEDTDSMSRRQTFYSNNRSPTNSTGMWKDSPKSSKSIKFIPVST
OX1R antag-1: OX1R (human) antagonism; O43613; OX1R-expressing cells, FRET antagonist read-out; inhibition, % at 6.6 µM; 1.8% of 330,000 active; in the data active means inhibition mostly above about 38%, no sharp cut-off; inactive means mostly below about 40%;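 further: 0% = agonist challenge alone and 100% = reference antagonist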
CHO parental Ca: signal in parental CHO cells, OX1R antagonist counter-screen; parental CHO-K1, ATP-induced calcium, Fluo-8 fluorescence; 0.63% of 330,000 active; inhibition, % at 5.6 µM;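 active means inhibition above that plate's mean sample inhibition plus 3 SD, cut at about 26% in these data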;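 further: 0% = ATP-challenged DMSO wells and 100% = DMSO wells without ATP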
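Assay system – parental CHO cells · Reagent – ATP stimulus · Detection – intracellular calcium via Fluo-8 no-wash fluorescent dye · Evaluation – percent inhibition of ATP-evoked calcium rise, normalized to controls · Controls – ATP wells versus no-ATP DMSO wells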
OXTR potentiator: human OXTR potentiation; 0.061% of 320,000 active; P30559; activation, % at 3 µM; CHO-OTR cells, Fluo-8 calcium fluorescence, potentiator mode; 0% = oxytocin EC15, 100% = EC100;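 active means activation above that plate's cutoff, the mean activation of tested compounds plus 3 SD, cut at about 6.6% in these data, passing the limit was not always enough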;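 further: 100% uses oxytocin at 75 nM as the full agonist control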
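test system = CHO-OTR cells, human receptor | compound = single-point 3.0 µM | schedule = 6 min compound pre-incubation at room temperature, 100 s kinetic read | signal = Fluo-8 no-wash calcium dye fluorescence, excitation 470-495 nm, emission 515-575 nm | repeats = single well per compound, singlicate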
OXTR ag: agonists of human oxytocin receptor; P30559; CHO-OTR cells, Fluo-8 calcium fluorescence; normalized: DMSO 0%, oxytocin 100%; activation, % at 3 µM; 0.32% of 320,000 active; AID 2435;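 active means activation above the mean of all tested compounds plus 3 SD, cutoff set per screening run, cut at about 20% in these data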;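 further: peak over basal fluorescence ratio from a 100 s FLIPR kinetic read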
OX1R antag-2: blocks the human orexin 1 receptor. O43613. 0.43% of 330,000 active. inhibition, % at 5 µM. CHO/OX1R cells, Fluo-8 calcium fluorescence, orexin A;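 active means inhibition above its plate's threshold, mean inhibition of all tested compounds on the plate plus 3 SD, cut at about 37% in these data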;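 further: 0% = orexin A challenge wells and 100% = SB-334867-A antagonist wells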
OXTR agonist cf: human OXTR agonism, confirmation; CHO-OTR cells, Fluo-8 calcium fluorescence, agonist; 20% of 390 active; shares compounds with OXTR ag; activation, % at 3 µM;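 active means mean activation above about 20% derived from the earlier single-dose screen, limit read from the data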;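 further: peak over minimum fluorescence ratio per well during a 100 second FLIPR read; 0% = DMSO alone and 100% = oxytocin high control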
V1R ag counter 3x: counter-screen for oxytocin receptor agonists: V1a receptor agonists; 10% of 390 active; activation, % at 3 µM; CHO-V1R cells, Fluo-8 calcium fluorescence, agonist; shares compounds with OXTR ag;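 active means mean activation over triplicate exceeds the hit threshold set in the earlier primary screen, cut at about 20% in these data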;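 further: peak over basal fluorescence ratio within a 100 second read; 0% = DMSO alone and 100% = 3 nM vasopressin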
* marks the source's active call; other numbers are inactive results; / = no result shown; ! = not confirmed by another sample.

SMILES	V1R ag counter	OX1R antag-1	CHO parental Ca	OXTR potentiator	OXTR ag	OX1R antag-2	OXTR agonist cf	V1R ag counter 3x
Cc1ccc(/C=C(\C#N)C(=O)Nc2cccc(C)n2)cc1	-0.9	-10.6	-8.8	-6.4	-1.5	-13.5	/	/
CCN(CC)c1ccc(N=CN2CCOCC2)cc1	-0.5	16.1	-13.4	1.1	0.1	-18.8	/	/
COc1cc(C(=O)NCc2cccnc2)ccc1OCC(=O)Nc1cccc(C(F)(F)F)c1	17.7	24.6	43.0*	-7.9	23.2*	28.8	6.8	7.6
CCn1c(=O)c(C(=O)Nc2ccccc2)c(O)c2ccccc21	2.4	10.1	5.5	-6.5	-0.8	-6.3	/	/
CCOC(=O)C1CCN(C(=O)COC(=O)c2c(C)c(CC)nc3ccccc23)CC1	-0.4	-4.6	-27.9	-9.0	-0.5	-24.5	/	/
CCOc1ccc(NC(=O)CN(C)C(=O)COc2cccc3c2OC(C)(C)C3)cc1OCC	0.5	-0.8	-5.3	3.5	-1.7	-25.1	/	/
COc1ccc(CCn2c(C(C)C)nc3c(c(=O)c4ccccc4n3C)c2=O)cc1	10.2	11.6	-11.8	-19.1	30.2*	-13.3	-0.2	13.2
Cc1cccc(N2CCN(C(=O)CCCCCn3c(=S)[nH]c4ccc(N5CCOCC5)cc4c3=O)CC2)c1C	-1.5	12.8	4.5	-23.1	-1.8	-37.6	/	/
COc1ccccc1C(=O)NNC(=S)NC(=O)c1ccco1	14.3	27.7	30.6	-6.3	24.0*	49.7*	2.8	7.5
CCOC(=O)C1=C(N)N2C(=O)C(C)SC2=C(C(=O)OC)C1c1ccccc1OC (stereo not given)	12.6	-4.6	-31.8	-18.2	31.1*	-0.7	6.9	7.9
Cc1ccc(S(=O)(=O)c2c(C)nn(C(C)(C)C)c2OC(=O)C(C)(C)C)cc1	5.5	9.6	31.5	-16.5	21.2*	31.4	0.7	3.1
N#CC1=C(N)Oc2n[nH]c(-c3ccccc3)c2C12C(=O)Nc1ccccc12 (stereo not given)	0.7	5.2	-6.3	-19.6	23.4*	-21.4	0.0	0.4
COc1cc(CNCc2ccccn2)ccc1OCc1ccc(Cl)cc1Cl	10.8	16.1	8.7	-8.5	25.0*	0.2	4.6	1.8
COC(=O)c1sc(NC(=S)NC(=O)c2ccccc2C)nc1C	9.9	14.7	-10.6	-26.2	28.2*	-19.8	32.6*	39.0*
CCCCNC(=O)/C(C#N)=C/c1ccc(F)cc1F	-0.7	24.6	-7.0	-8.5	0.4	-17.2	/	/
CCOC(=O)c1cn(Cc2ccc(Br)cc2)nn1	2.1	5.1	-4.8	-6.5	1.1	-13.8	/	/
Nc1nc(N)c2cc(Sc3ccc4ccccc4c3)ccc2n1	13.2	0.8	1.1	-10.8	27.3*	-0.7	0.5	1.3
COCCCNC(=O)C(=O)C1C(=O)Nc2ccccc21 (stereo not given)	-0.3	12.7	-0.1	-10.6	-0.3	2.9	/	/
CNC(=O)COC(=O)c1ccc2c(c1)S(=O)(=O)c1ccccc1C2=O	-0.4	74.3*	-11.7	1.9	-0.1	-8.0	/	/
CCCCCCCCNC(C)C(O)c1ccc(SC(C)C)cc1 (stereo not given)	3.6	0.0	11.7	-8.0	22.8*	-6.4	1.8	5.8
CCCCn1c(N)c(N(C)C(=O)C2CC(=O)N(Cc3ccco3)C2)c(=O)[nH]c1=O (stereo not given)	1.4	7.9	-0.5	-4.7	0.9	-8.3	/	/
O=C(NCCCN1CCOCC1)c1ccc(/C=C2\Oc3ccccc3N(Cc3ccccc3F)C2=O)cc1	3.3	2.0	-30.2	-8.5	10.2	-28.8	/	/
CCOc1ccccc1OC(=O)CN1C(=O)c2ccccc2C1=O	-0.7	6.7	-5.9	-13.2	-0.5	-13.1	/	/
Cc1ccc(C(=O)OC(C)CN2C(C)CCCC2C)cc1 (stereo not given)	-0.4	-4.9	-6.0	-5.6	0.5	-24.0	/	/
COc1ccc(C(CCNCc2ccc(OC(C)C)cc2)c2ccccc2OC)cc1 (stereo not given)	15.0	3.3	12.8	-18.1	21.8*	-4.3	12.3	8.6
SMILES	V1R ag counter	OX1R antag-1	CHO parental Ca	OXTR potentiator	OXTR ag	OX1R antag-2	OXTR agonist cf	V1R ag counter 3x
CCOc1cccc(/C=C2\NC(=S)N(c3ccccc3)C2=O)c1O	11.8	28.8	-5.7	-23.8	24.4*	-23.5	8.2	9.8
CC(C)(C)c1ccc(C(=O)CCC(=O)OCC(=O)NCCc2ccc(S(N)(=O)=O)cc2)cc1	15.5	6.7	24.3	-12.3	19.8*	35.1	7.5	9.0
O=C(COC(=O)c1ccc(S(=O)(=O)N2CCOCC2)cc1)NCc1cccs1	0.8	15.6	-2.1	-10.1	0.7	-22.5	/	/
CCOC(=O)C1CCCN(S(=O)(=O)c2ccccc2)C1 (stereo not given)	-0.7	16.6	-3.8	-2.8	0.3	-21.2	/	/
O=C(NNC(=S)NC(=O)c1ccccc1)c1cccc([N+](=O)[O-])c1	13.9	0.4	-11.2	-12.7	29.4*	1.1	15.9	20.6*
CCN(Cc1nc2ccccc2c(=O)[nH]1)C(=O)COc1ccccc1-c1ccccc1	0.8	14.4	-22.7	-6.7	-1.8	-9.0	/	/
CN(C)S(=O)(=O)c1ccc(Cl)c(NC(=O)CN2CCCCCC2)c1	-0.2	17.4	7.0	5.3	0.2	-26.5	/	/
Cc1ccccc1-c1cc(C(=O)Nc2sc(C(=O)OC(C)C)c(C)c2C#N)c2ccccc2n1	12.6	45.4*	0.5	-10.8	21.1*	-10.7	14.2	12.7
CC(=O)c1c(C)[nH]c(C(=O)CN2C(=O)NC(C)(c3ccc(C)cc3)C2=O)c1C (stereo not given)	19.9	0.7	-7.5	-12.7	20.4*	-15.5	25.7*	16.8
CC(C)(CNC(=O)c1ccc(S(=O)(=O)Nc2ccc(Cl)cc2)cc1)N1CCOCC1	14.8	-1.3	0.4	-11.8	21.4*	2.0	9.9	5.7
O=C(NCCCN1CCCC1=O)c1cccc(S(=O)(=O)Nc2ccc(Br)cc2)c1	0.8	12.5	-21.1	0.3	0.3	-30.2	/	/
CCCCN1CC(=O)N2[C@H](c3ccc(OC)cc3)[C@@H]3C(=O)N(CC)C(=O)[C@@H]3[C@]2(Cc2ccccc2)C1=O	0.1	4.2	-20.8	1.9	-0.2	-9.1	/	/
Cc1[nH]c2ccccc2c1/C=N/Nc1ccc([N+](=O)[O-])cc1	17.7	17.1	56.8*	-6.3	21.3*	52.5*	24.5*	34.6*
Cc1cc(C)nc(/N=C(\N)Nc2ccc(CC(=O)OC(C)C)cc2)n1	17.8	16.6	40.7*	-22.8	26.4*	67.2*	7.8	11.6
CN1CCC(N(C)S(=O)(=O)c2ccc(NC(=O)COc3ccc(Br)cc3Cl)cc2)CC1	12.3	2.6	-8.7	-16.7	24.9*	-7.3	9.2	8.3
Cc1ccc2nc(N(CCCN(C)C)C(=O)CCc3ccccc3)sc2c1	8.6	2.0	6.3	-9.9	23.1*	-5.9	3.8	1.4
